From ChEMBL document CHEMBL1142583, “Cytotoxic flavonol glycosides from Triplaris cumingiana” (2005) come the findings set out here.

In brackets after ≈: the same amount, converted by molar mass. Some results are limits rather than exact numbers.

The GI50 is the concentration giving 50% growth inhibition.

Common to all, as to assay type: functional
One experiment concerns MCF7. The experiment is described as follows: Cytotoxicity against human MCF7 cell. The procedure, abridged: (§1)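 Human cancer cell panel: MCF-7 (breast), H-460 (lung) and SF-268 (central nervous system), run by the Monks et al. protocol; adriamycin served as the reference compound.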
A further experiment has as its system NCI-H460. Nature of the experiment: Cytotoxicity against human H460 cells. The procedure, abridged: as §1
A further experiment relates to SF-268. Nature of the experiment: Cytotoxicity against human SF-268 cells. The procedure, abridged:
as §1

Consider `O=C(OC[C@@H]1O[C@@H](Oc2c(-c3ccc(O)c(O)c3)oc3cc(O)cc(O)c3c2=O)[C@H](O)[C@H]1O)c1cc(O)c(O)c(O)c1`, for which the values for the GI50 with MCF7, with NCI-H460 and in the experiment on SF-268 were 1.4 µg/mL (≈ 2.39 µM), 1.2 µg/mL (≈ 2.05 µM) and 2.3 µg/mL (≈ 3.92 µM), respectively.
With `O=c1c(O)c(-c2ccc(O[C@@H]3O[C@@H](CO)[C@H](O)[C@H]3O)c(O)c2)oc2cc(O)cc(O)c12`, the 50% growth inhibitory concentration (GI50) was 9.1 µg/mL (≈ 21 µM) in the experiment with MCF7, 7.3 µg/mL (≈ 16.8 µM) with NCI-H460 and greater than 10 µg/mL with SF-268.
As for `O=C(OC[C@H]1O[C@@H](Oc2c(-c3ccc(O)c(O)c3)oc3cc(O)cc(O)c3c2=O)[C@H](O)[C@@H](O)[C@@H]1O)c1cc(O)c(O)c(O)c1`, the concentration for 50% growth inhibition (GI50) with MCF7, in the experiment with NCI-H460 and with SF-268 was greater than 10 µg/mL throughout.
For the molecule `O=C(OC[C@@H]1O[C@@H](Oc2c(-c3ccc(O)cc3)oc3cc(O)cc(O)c3c2=O)[C@H](O)[C@H]1O)c1cc(O)c(O)c(O)c1`, the GI50 in the experiment with MCF7 is 9 µg/mL (≈ 15.8 µM); with NCI-H460, greater than 10 µg/mL; in the experiment on SF-268, greater than 10 µg/mL.
Regarding `O=C(OC[C@H]1O[C@@H](Oc2c(-c3ccc(O)c(O)c3)oc3cc(O)cc(O)c3c2=O)[C@H](O)[C@@H](O)[C@@H]1OC(=O)c1cc(O)c(O)c(O)c1)c1cc(O)c(O)c(O)c1`, the GI50 in the experiment on MCF7 is greater than 10 µg/mL; in the experiment on NCI-H460 it was 3 µg/mL (≈ 3.9 µM); in the experiment with SF-268 it was greater than 10 µg/mL.
